Data taken from ChEMBL document CHEMBL1129639, “Synthesis and cardiotonic activity of novel pyrimidine derivatives: crystallographic and quantum chemical studies” (J Med Chem, 1996).

Key:
Format in all cases: functional
Cavia porcellus [1] = species on record: Cavia porcellus; test: Effect on the contractile force of spontaneously beating atria from Reserpine-treated guinea pigs as percentage variation from the control at concentration of 10E-6 M
How it was run: (§1)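 Atria from reserpine-treated guinea pigs (reserpine 2 mg/kg ip, 48 and 24 h before death; only tyramine-unresponsive preparations used). Bath solution at 29 °C, gassed 95% O2/5% CO2, pH 7.5, resting tension […]. After 90 min equilibration, compound added cumulatively, 5 min per concentration. Isometric developed-tension amplitude or beating rate given as % variation from untreated control. Mean ± SEM, 6-10 assays.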

Cavia porcellus [2] = species on record: Cavia porcellus; test: Effect on the contractile force of spontaneously beating atria from Reserpine treated guinea pigs as percentage variation from the control at concentration of 10E-4 M; how it was run: as §1
Cavia porcellus [3] = species on record: Cavia porcellus; test: Compound was evaluated for its effect on the frequency rate of spontaneously beating atria from Reserpine-treated guinea pigs as percentage variation from the control at different concentration of 3 x10E-6 M; how it was run: as §1
Cavia porcellus [4] = species on record: Cavia porcellus; test: Effect on the contractile force of spontaneously beating atria from Reserpine-treated guinea pigs as percentage variation from the control at concentration of 10E-5 M; how it was run: as §1
Cavia porcellus [5] = species on record: Cavia porcellus; test: Effect on the contractile force of spontaneously beating atria from Reserpine-treated guinea pigs as percentage variation from the control at concentration of 3 x 10E-6 M; how it was run: as §1
Cavia porcellus [6] = species on record: Cavia porcellus; test: Compound was evaluated for its effect on the frequency rate of spontaneously beating atria from Reserpine-treated guinea pigs as percentage variation from the control at different concentration of 3 x 10E-5 M; how it was run: as §1
Cavia porcellus [7] = species on record: Cavia porcellus; test: Effect on the contractile force of spontaneously beating atria from Reserpine-treated guinea pigs as percentage variation from the control at concentration of 10E-3 M; how it was run: as §1
Cavia porcellus [8] = species on record: Cavia porcellus; test: Compound was evaluated for its effect on the frequency rate of spontaneously beating atria from Reserpine-treated guinea pigs as percentage variation from the control at different concentration of 10E-4 M; how it was run: as §1
Cavia porcellus [9] = species on record: Cavia porcellus; test: Compound was evaluated for its effect on the frequency rate of spontaneously beating atria from Reserpine-treated guinea pigs as percentage variation from the control at different concentration of 10E-6 M; how it was run: as §1
Cavia porcellus [10] = species on record: Cavia porcellus; test: Effect on the contractile force of spontaneously beating atria from Reserpine-treated guinea pigs as percentage variation from the control at concentration of 3 x 10E-5 M; how it was run: as §1
Cavia porcellus [11] = species on record: Cavia porcellus; test: Effect on the contractile force of spontaneously beating atria from Reserpine-treated guinea pigs as percentage variation from the control at concentration of 3 x 10E-4 M; how it was run: as §1
Cavia porcellus [12] = species on record: Cavia porcellus; test: Compound was evaluated for its effect on the frequency rate of spontaneously beating atria from Reserpine-treated guinea pigs as percentage variation from the control at different concentration of 10E-5 M; how it was run: as §1
Cavia porcellus [13] = species on record: Cavia porcellus; test: Compound was evaluated for its effect on the frequency rate of spontaneously beating atria from Reserpine-treated guinea pigs as percentage variation from the control at different concentration of 3 x 10E-4 M; how it was run: as §1
Cavia porcellus [14] = species on record: Cavia porcellus; test: Compound was evaluated for its effect on the frequency rate of spontaneously beating atria from Reserpine-treated guinea pigs as percentage variation from the control at different concentration of 10E-3 M; how it was run: as §1
Cavia porcellus [15] = species on record: Cavia porcellus; test: Compound was evaluated for its effect on the frequency rate of spontaneously beating atria from Reserpine-treated guinea pigs as percentage variation from the control at concentration of 3 x 10E-4 M; how it was run: as §1
Cavia porcellus [16] = species on record: Cavia porcellus; test: Compound was evaluated for its effect on the contractile force of spontaneously beating atria from Reserpine-treated guinea pigs as percentage variation from the control at concentration 10E-3 M; how it was run: as §1
Cavia porcellus [17] = species on record: Cavia porcellus; test: Effect on the frequency rate of spontaneously beating atria from Reserpine-treated guinea pigs as percentage variation from the control at concentration of 10E-3 M; how it was run: as §1
Cavia porcellus [18] = species on record: Cavia porcellus; test: Compound was evaluated for its effect on the frequency rate of spontaneously beating atria from Reserpine-treated guinea pigs as percentage variation from the control at concentration of 3 x 10E-5 M; how it was run: as §1
Cavia porcellus [19] = species on record: Cavia porcellus; test: Effect on the frequency rate of spontaneously beating atria from Reserpine-treated guinea pigs as percentage variation from the control at concentration of 10E-5 M; how it was run: as §1
Cavia porcellus [20] = species on record: Cavia porcellus; test: Effect on the frequency rate of spontaneously beating atria from Reserpine-treated guinea pigs as percentage variation from the control at concentration of 10E-4 M; how it was run: as §1
Cavia porcellus [21] = species on record: Cavia porcellus; test: Compound was evaluated for its effect on the frequency rate of spontaneously beating atria from Reserpine-treated guinea pigs as percentage variation from the control at concentration of 3 x 10E-6 M; how it was run: as §1
Cavia porcellus [22] = species on record: Cavia porcellus; test: Compound was evaluated for its effect on the frequency rate of spontaneously beating atria from Reserpine-treated guinea pigs as percentage variation from the control at concentration of 10e-6 M; how it was run: as §1

## CN(C)c1ncccn1
Cavia porcellus [1]
  Variation: 0%
Cavia porcellus [2]
  Variation: 15.08%
Cavia porcellus [3]
  Variation: 0%
Cavia porcellus [4]
  Variation: 9.17%
Cavia porcellus [5]
  Variation: 4.92%
Cavia porcellus [6]
  Variation: 3.72%
Cavia porcellus [7]
  Variation: 41.66%
Cavia porcellus [8]
  Variation: 9.72%
Cavia porcellus [9]
  Variation: 0%
Cavia porcellus [10]
  Variation: 11.63%
Cavia porcellus [11]
  Variation: 37.73%
Cavia porcellus [12]
  Variation: 1.33%
Cavia porcellus [13]
  Variation: 17.44%
Cavia porcellus [14]
  Variation: 25.17%

## CCOC(=O)c1cnc(N(C)C)nc1C
Cavia porcellus [1]
  Variation: 2.79%
Cavia porcellus [15]
  Variation: 10.71%
Cavia porcellus [16]
  Variation: -49.52%
Cavia porcellus [2]
  Variation: -21.41%
Cavia porcellus [4]
  Variation: 9.91%
Cavia porcellus [5]
  Variation: 7.12%
Cavia porcellus [17]
  Variation: -17.85%
Cavia porcellus [18]
  Variation: 3.57%
Cavia porcellus [10]
  Variation: 15.88%
Cavia porcellus [19]
  Variation: 0%
Cavia porcellus [11]
  Variation: -25.87%
Cavia porcellus [20]
  Variation: 7.14%
Cavia porcellus [21]
  Variation: 0%
Cavia porcellus [22]
  Variation: -3.57%
